Laboratory results as given in ChEMBL document CHEMBL1147785, “Novel peptidomimetic cysteine protease inhibitors as potential antimalarial agents” (J Med Chem, 2006).
Calls of active or inactive are those of the source. No cut-off for these calls is given here. Residues, ends and D or L forms follow the SMILES beside them. *: point of attachment. Cbz = O=C(OCc1ccccc1)*

How the values were obtained:
Falcipain 2 = target: T1, Falcipain 2 (Plasmodium falciparum, UniProt Q9N6S8); assay: Inhibition of Plasmodium falciparum recombinant FP2A fused with maltose binding protein
T1 sequence (Q9N6S8 whole entry): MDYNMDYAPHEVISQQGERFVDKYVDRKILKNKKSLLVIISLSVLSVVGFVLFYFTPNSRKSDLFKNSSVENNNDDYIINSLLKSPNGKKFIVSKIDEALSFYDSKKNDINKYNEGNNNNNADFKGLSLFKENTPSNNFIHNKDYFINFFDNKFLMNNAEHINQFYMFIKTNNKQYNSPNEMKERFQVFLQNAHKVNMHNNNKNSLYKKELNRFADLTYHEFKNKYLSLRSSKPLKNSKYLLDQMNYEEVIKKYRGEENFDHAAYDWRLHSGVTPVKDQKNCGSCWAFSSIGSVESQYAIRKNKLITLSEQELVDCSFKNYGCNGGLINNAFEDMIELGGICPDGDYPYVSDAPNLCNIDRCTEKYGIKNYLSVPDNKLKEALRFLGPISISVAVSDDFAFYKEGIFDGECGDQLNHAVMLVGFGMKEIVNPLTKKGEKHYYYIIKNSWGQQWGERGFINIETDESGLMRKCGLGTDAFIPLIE
Method in brief: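 Recombinant enzyme expressed in E. coli as a maltose binding protein fusion. Fluorescence assay using the fluorogenic substrate Z-Leu-Arg-AMC, with inhibitor at various concentrations. Hydrolysis rate was compared with DMSO-only negative controls and with positive controls containing a standard papain-family cysteine protease aldehyde inhibitor. Results are given as IC50.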

Caspase-1 (Homo sapiens) = target: T2, Caspase-1 (Homo sapiens) (UniProt P29466); assay: Inhibition of human recombinant caspase1 upto 50 uM
T2 sequence (whole entry): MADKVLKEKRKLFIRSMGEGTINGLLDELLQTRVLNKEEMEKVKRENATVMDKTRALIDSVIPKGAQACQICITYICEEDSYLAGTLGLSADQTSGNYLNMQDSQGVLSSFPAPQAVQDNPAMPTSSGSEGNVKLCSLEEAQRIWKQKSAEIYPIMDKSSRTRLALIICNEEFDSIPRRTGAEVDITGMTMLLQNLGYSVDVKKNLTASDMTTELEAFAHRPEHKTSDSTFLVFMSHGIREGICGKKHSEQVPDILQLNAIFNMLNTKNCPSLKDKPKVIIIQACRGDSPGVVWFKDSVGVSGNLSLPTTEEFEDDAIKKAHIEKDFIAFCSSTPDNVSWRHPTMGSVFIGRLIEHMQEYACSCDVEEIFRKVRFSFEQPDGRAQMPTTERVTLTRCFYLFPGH

Caspase-3 (Homo sapiens) = target: T3, Caspase-3 (Homo sapiens) (UniProt P42574); assay: Inhibition of human recombinant caspase3 upto 50 uM
T3 sequence (whole entry): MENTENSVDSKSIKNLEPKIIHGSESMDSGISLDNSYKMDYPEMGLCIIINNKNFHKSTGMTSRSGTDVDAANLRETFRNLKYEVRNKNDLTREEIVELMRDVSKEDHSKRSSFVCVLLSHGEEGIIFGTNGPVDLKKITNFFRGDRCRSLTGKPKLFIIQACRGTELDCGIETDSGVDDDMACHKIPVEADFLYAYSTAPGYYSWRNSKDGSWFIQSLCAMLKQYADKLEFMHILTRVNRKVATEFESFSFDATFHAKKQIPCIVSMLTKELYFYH

| SMILES | IC50 (Falcipain 2) [µM] | Activity (Caspase-1 (Homo sapiens)) | Activity (Caspase-3 (Homo sapiens)) |
| --- | --- | --- | --- |
| O=C(CN1C(=O)[C@@H](COC(=O)Nc2ccc(Cl)cc2)N=C(c2ccccc2)c2ccccc21)N[C@H]1CC(=O)OC1O (stereo partly drawn) | 15 | inactive | inactive |
| CC(C)[C@H](NC(=O)OCc1ccccc1)C(=O)N[C@H](C=O)Cc1ccccc1 (Cbz-Val-Phe-aldehyde) | 5 | inactive | inactive |
| COc1ccc(NC(=O)OC[C@H]2N=C(c3ccccc3)c3ccccc3N(CC(=O)N[C@H]3CC(=O)OC3O)C2=O)cc1 (stereo partly drawn) | 8.79 | inactive | inactive |
| O=C(CN1C(=O)[C@H](COC(=O)Nc2ccc(Cl)cc2C(F)(F)F)N=C(c2ccccc2)c2ccccc21)N[C@H]1CC(=O)OC1O (stereo partly drawn) | 10.3 | inactive | inactive |
| O=C(CN1C(=O)[C@@H](COC(=O)Nc2ccc(F)cc2)N=C(c2ccccc2)c2ccccc21)N[C@H]1CC(=O)OC1O (stereo partly drawn) | 16.3 | inactive | inactive |
| O=C(CN1C(=O)[C@@H](COC(=O)Nc2cccc3ccccc23)N=C(c2ccccc2)c2ccccc21)N[C@H]1CC(=O)OC1O (stereo partly drawn) | 11.2 | inactive | inactive |
| Cc1cc(Cl)ccc1NC(=O)OC[C@H]1N=C(c2ccccc2)c2ccccc2N(CC(=O)N[C@H]2CC(=O)OC2O)C1=O (stereo partly drawn) | 8.25 | inactive | inactive |
| O=C(CN1C(=O)[C@@H](COC(=O)Nc2ccc(Cl)cc2C(F)(F)F)N=C(c2ccccc2)c2ccccc21)N[C@H]1CC(=O)OC1O (stereo partly drawn) | 8.68 | inactive | inactive |
| O=C(CN1C(=O)[C@@H](COC(=O)Nc2ccc(F)cc2F)N=C(c2ccccc2)c2ccccc21)N[C@H]1CC(=O)OC1O (stereo partly drawn) | 13.5 | inactive | inactive |
| O=C(CN1C(=O)[C@@H](COC(=O)Nc2c(F)cc(F)cc2Br)N=C(c2ccccc2)c2ccccc21)N[C@H]1CC(=O)OC1O (stereo partly drawn) | 19.2 | inactive | inactive |
| O=C(CN1C(=O)[C@@H](COC(=O)Nc2ccccc2)N=C(c2ccccc2)c2ccccc21)N[C@H]1CC(=O)OC1O (stereo partly drawn) | 21.5 | inactive | inactive |
